Bioassay records as filed in PubChem.
MrgX1 antag: blocks BAM8-22 activation of human MrgX1 receptor. 310,000 compounds, 1.3% hits. MRGX1-HEK293 calcium flux, Fluo-4, BAM8-22 antagonism; active compounds read low. B-score at 10 µM. AID 588676. Q96LB2;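 active = calcium-response B-score plate-corrected more than 3 library SD below zero, starting fluorescence within 5 deviations, no agonist response on first addition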;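 also: peak minus trough fluorescence over baseline after final BAM8-22 challenge near maximal dose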
Target sequence (Q96LB2 whole entry, looked up): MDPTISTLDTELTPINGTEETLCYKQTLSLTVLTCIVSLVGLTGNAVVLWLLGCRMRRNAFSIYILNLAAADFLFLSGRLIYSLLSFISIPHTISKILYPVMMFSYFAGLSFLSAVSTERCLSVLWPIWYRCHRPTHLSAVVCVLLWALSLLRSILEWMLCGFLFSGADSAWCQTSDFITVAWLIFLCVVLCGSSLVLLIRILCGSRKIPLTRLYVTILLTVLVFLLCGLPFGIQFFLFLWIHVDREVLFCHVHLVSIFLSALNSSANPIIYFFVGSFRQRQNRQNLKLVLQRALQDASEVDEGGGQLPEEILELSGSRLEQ
RGS4 inh: inhibitors of human RGS4; HEK293 M3R/RGS4 inducible, Fluo-4 calcium flux; active compounds read high; triggered by carbachol at its EC20; 310,000 compounds, 0.45% hits; B-score at 10 µM;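 active = B-score, a plate-corrected calcium signal, over three deviations above library mean, with baseline fluorescence within five deviations of library mean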;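 also: RGS4 expression induced by doxycycline in cells with stable M3 receptor; B-score is computed from the integrated fluorescence ratio over baseline after carbachol; higher B-score means a larger calcium signal and so more RGS4 inhibition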
Target sequence (P49798 whole entry, looked up): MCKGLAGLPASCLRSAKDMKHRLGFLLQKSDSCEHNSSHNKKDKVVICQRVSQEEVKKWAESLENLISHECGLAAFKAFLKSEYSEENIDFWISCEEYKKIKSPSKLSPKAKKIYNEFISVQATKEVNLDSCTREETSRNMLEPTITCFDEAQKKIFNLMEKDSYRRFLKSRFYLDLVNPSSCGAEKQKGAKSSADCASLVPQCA
MrgX1 agonist: human MrgX1 receptor agonism, primary screen | Q96LB2 | MrgX1-HEK293 cells, Fluo-4 calcium fluorescence, agonist mode; active compounds read high | B-score at 10 µM | 310,000 compounds, 0.44% hits;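 active = calcium response B-score plate-corrected fluorescence ratio at least 3 library SD, with starting fluorescence B-score inside 5 SD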
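Test system: Stable human MrgX1 HEK293 cell line | Schedule: Overnight plating before 1 h dye loading | Read-out basis: Baseline-normalised fluorescence change ratio, B-scored | Detection: Kinetic calcium dye fluorescence, Fluo-4 NW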
MrgX1 allo act: allosterically activates human MrgX1 receptor signaling. Q96LB2. MrgX1-HEK293, Fluo-4 calcium flux, FDSS; active compounds read high. B-score at 10 µM. 310,000 compounds, 0.63% hits. AID 588675;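 active = plate-corrected calcium response at least 3 library SD above typical, normal starting fluorescence, not activating the receptor alone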;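 also: compound read alongside a low EC10 to EC30 dose of BAM8-22 agonist; peak minus trough fluorescence over baseline measured at the second addition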
RGS4 pot: RGS4 potentiation or activation. HEK293 M3R/inducible RGS4, carbachol calcium flux Fluo4; active compounds read low. 310,000 compounds, 0.92% hits. B-score at 10 µM. AID 463111;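 active = B-score of the integrated calcium signal more than 4 SD below the library mean, with starting fluorescence not abnormally high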;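 also: negative B-score means reduced calcium response which marks RGS4 activation or potentiation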
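Also added: carbachol at ECmax as muscarinic agonist stimulus; Assay system: HEK293 cells with stable M3R and inducible RGS4; Timing: overnight RGS4 induction, 30 min dye load 37 °C, 20 min compound RT; Measured by: Fluo4-AM (2 µM) calcium-flux fluorescence, kinetic read.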
RGS4 act valid: RGS4 activation, validation assay | shares compounds with RGS4 pot | HEK293 M3R/RGS4 inducible, carbachol calcium flux Fluo4 | inhibition, % at 10 µM | 1,100 compounds, 89% hits | AID 602282;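 active = inhibition above 3 SD of the buffer control wells, cut at about 41% in these data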;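 also: signal is the integrated peak-minus-minimum Fluo4 fluorescence over baseline ratio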
RGS4 act ctr: RGS4 activator counter-screen hit in non-induced cells; HEK293 M3R non-induced RGS4, Fluo4 calcium flux; after carbachol challenge at its EC90; inhibition, % at 10 µM; 1,100 compounds, 82% hits; AID 602283; shares compounds with RGS4 pot;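 active = inhibition exceeding 3 SD of buffer-only control wells, cut at about 26% in these data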;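 also: percent drop in integrated peak-minus-baseline over baseline Fluo4 ratio after carbachol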
The depositor's hits bear a star. An excerpt weighted towards active compounds, which were near 3.5% of everything screened.

How did COc1ccc2nc3c(cc2c1)c(NC(=O)c1cccs1)nn3CC(C)C do in these assays?
MrgX1 antag: inactive; RGS4 inh: inactive; MrgX1 agonist: inactive; MrgX1 allo act: inactive; RGS4 pot: -8.47*; RGS4 act valid: 86.0*; RGS4 act ctr: 60.8*

How did O=C(COc1cccc2ccccc12)NCc1cccnc1 do in these assays?
MrgX1 antag: inactive; RGS4 inh: inactive; MrgX1 agonist: inactive; MrgX1 allo act: inactive; RGS4 pot: inactive

How did CCCCCCOc1ccc(-c2ccc(C#N)cn2)cc1 do in these assays?
MrgX1 antag: inactive; RGS4 inh: inactive; MrgX1 agonist: inactive; MrgX1 allo act: inactive; RGS4 pot: -7.93*; RGS4 act valid: 71.0*; RGS4 act ctr: 83.8*

Results for COc1ccc(Cl)cc1C(=O)NNC(=O)CSc1nnnn1C ?
MrgX1 antag: inactive; RGS4 inh: inactive; MrgX1 agonist: inactive; MrgX1 allo act: inactive; RGS4 pot: inactive

Results for O=C(CSc1nc2ccccc2c(=O)[nH]1)Nc1ccc(N2CCOCC2)c(Cl)c1 ?
MrgX1 antag: inactive; RGS4 inh: inactive; MrgX1 agonist: inactive; MrgX1 allo act: inactive; RGS4 pot: inactive

Results for COC(=O)Cn1ncc2c3ccccc3n(Cc3ccccc3)c2c1=O ?
MrgX1 antag: inactive; RGS4 inh: inactive; MrgX1 agonist: inactive; MrgX1 allo act: inactive; RGS4 pot: inactive

Results for CCCCCCCCCn1ccc(=N)cc1 ?
MrgX1 antag: inactive; RGS4 inh: inactive; MrgX1 agonist: inactive; MrgX1 allo act: inactive; RGS4 pot: inactive

How did CCOc1ccc(N2CCc3c(C)nc(SC)nc32)cc1 do in these assays?
MrgX1 antag: inactive; RGS4 inh: inactive; MrgX1 agonist: inactive; MrgX1 allo act: inactive; RGS4 pot: inactive

What do the screens show for `O=C1Nc2ccc(Br)cc2C1=C1CCCCC1`?
MrgX1 antag: inactive; RGS4 inh: inactive; MrgX1 agonist: inactive; MrgX1 allo act: inactive; RGS4 pot: -8.74*; RGS4 act valid: 36.5*; RGS4 act ctr: 0.0

How did CCOc1ccc(NS(=O)(=O)c2ccc(C(=O)N3CCC3)cc2)cc1 do in these assays?
MrgX1 antag: inactive; RGS4 inh: inactive; MrgX1 agonist: inactive; MrgX1 allo act: inactive; RGS4 pot: inactive

How did Cc1csc(NC(=O)c2c(O)c3c(n(CC(C)C)c2=O)CCCC3)n1 do in these assays?
MrgX1 antag: inactive; RGS4 inh: inactive; MrgX1 agonist: inactive; MrgX1 allo act: inactive; RGS4 pot: -8.9*; RGS4 act valid: 57.0*; RGS4 act ctr: 0.0

How did Cc1cc(C)n(-c2ccc(C(=O)Nc3ccc(C)c(S(=O)(=O)N4CCOCC4)c3)cc2)n1 do in these assays?
MrgX1 antag: inactive; RGS4 inh: inactive; MrgX1 agonist: inactive; MrgX1 allo act: inactive; RGS4 pot: -8.11*; RGS4 act valid: 89.0*; RGS4 act ctr: 57.3*

How did CCOC(=O)N1CCC(NC(=O)c2cnn3c(C(F)(F)F)cc(-c4cccc(OC)c4)nc23)CC1 do in these assays?
MrgX1 antag: inactive; RGS4 inh: inactive; MrgX1 agonist: inactive; MrgX1 allo act: inactive; RGS4 pot: -8.38*; RGS4 act valid: 0.0; RGS4 act ctr: 0.0

What do the screens show for `N#Cc1ccc(-c2cccs2)nc1SCc1cccnc1`?
MrgX1 antag: inactive; RGS4 inh: inactive; MrgX1 agonist: inactive; MrgX1 allo act: inactive; RGS4 pot: inactive

Results for Cc1cc(C)c(S(=O)(=O)n2ccc3ccccc32)c(C)c1 ?
MrgX1 antag: inactive; RGS4 inh: inactive; MrgX1 agonist: inactive; MrgX1 allo act: inactive; RGS4 pot: -9.47*; RGS4 act valid: 76.5*; RGS4 act ctr: 29.3*

Results for CC(C)(C)c1csc(NC(=O)c2cccs2)n1 ?
MrgX1 antag: inactive; RGS4 inh: inactive; MrgX1 agonist: inactive; MrgX1 allo act: inactive; RGS4 pot: -8.24*; RGS4 act valid: 0.0; RGS4 act ctr: 0.0

What do the screens show for `COc1cc(CNCc2cccs2)ccc1OCC(=O)NC(C)(C)C`?
MrgX1 antag: inactive; RGS4 inh: inactive; MrgX1 agonist: inactive; MrgX1 allo act: inactive; RGS4 pot: -8.03*; RGS4 act valid: 46.0*; RGS4 act ctr: 83.8*

How did O=C(Cn1ncc2c3ccccc3n(Cc3ccc(Cl)cc3)c2c1=O)NCCCN1CCCC1=O do in these assays?
MrgX1 antag: inactive; RGS4 inh: inactive; MrgX1 agonist: inactive; MrgX1 allo act: inactive; RGS4 pot: inactive

Results for CCN(CC)S(=O)(=O)c1cc(NC(=O)C(C)N2CCN(c3ccccn3)CC2)ccc1C (centres undefined) ?
MrgX1 antag: inactive; RGS4 inh: inactive; MrgX1 agonist: inactive; MrgX1 allo act: inactive; RGS4 pot: -9.05*; RGS4 act valid: 63.5*; RGS4 act ctr: 0.0

How did COc1cccc(-c2c(C(=O)N/N=C(\C)c3ccco3)nnn2-c2nonc2N)c1 do in these assays?
MrgX1 antag: inactive; RGS4 inh: inactive; MrgX1 agonist: inactive; MrgX1 allo act: inactive; RGS4 pot: inactive

How did CCN1CCN(CCn2c(=S)[nH]c3ccccc3c2=O)CC1 do in these assays?
MrgX1 antag: inactive; RGS4 inh: inactive; MrgX1 agonist: inactive; MrgX1 allo act: inactive; RGS4 pot: -7.82*; RGS4 act valid: 85.0*; RGS4 act ctr: 59.3*

Results for COc1ccccc1NC(=O)c1ccccc1Oc1ccccc1 ?
MrgX1 antag: -5.94*; RGS4 inh: inactive; MrgX1 agonist: inactive; MrgX1 allo act: inactive; RGS4 pot: -9.19*; RGS4 act valid: 86.0*; RGS4 act ctr: 50.3*

How did c1ccc(OCc2ccc(CCCN3CCOCC3)cc2)cc1 do in these assays?
MrgX1 antag: inactive; RGS4 inh: inactive; MrgX1 agonist: inactive; MrgX1 allo act: inactive; RGS4 pot: -8.06*; RGS4 act valid: 57.5*; RGS4 act ctr: 83.8*

How did C[N+]1(C)CC[C@H](OC(=O)[C@@](O)(c2ccccc2)C2CCCC2)C1 do in these assays?
MrgX1 antag: inactive; RGS4 inh: inactive; MrgX1 agonist: inactive; MrgX1 allo act: inactive; RGS4 pot: inactive

How did CCCc1cc(N2CCOCC2)n2ncc(-c3ccccc3)c2n1 do in these assays?
MrgX1 antag: inactive; RGS4 inh: inactive; MrgX1 agonist: inactive; MrgX1 allo act: inactive; RGS4 pot: inactive

How did O=C(CC1C(=O)NCCN1Cc1ccc(F)cc1)NCCN1CCCc2ccccc21 (centres undefined) do in these assays?
MrgX1 antag: inactive; RGS4 inh: inactive; MrgX1 agonist: inactive; MrgX1 allo act: inactive; RGS4 pot: inactive
